Active and inactive are the calls of the source. The rule behind the calls is not given here.
How the values were obtained:
[1] = Antioxidant activity assessed as DPPH free radical scavenging activity incubated for 30 mins in dark condition by spectrophotometric analysis; type: functional
Summary of the method: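 Test samples dissolved in absolute ethanol at a range of concentrations; 1 mL mixed with 1 mL 0.2 mM DPPH in ethanol, kept in the dark 30 min, absorbance read at 517 nm against an ethanol blank. L-ascorbic acid as positive control. Triplicate measurements; IC50 taken from the dose-response curve by linear regression interpolation.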

[2] = Antioxidant activity assessed as hydroxyl radical scavenging activity incubated for 1 hr by spectrophotometric analysis; type: functional
Summary of the method: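 Phenanthroline (0.75 mM in ethanol), 0.2 M phosphate buffer pH 7.4, sample in DMSO and 0.75 mM FeSO4 (1 mL each) mixed, then 1 mL 0.01% H2O2 added. Incubated 1 h at 37 °C in a water bath, absorbance read at 536 nm. Triplicate; IC50 (mM) by regression interpolation.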

Tyrosinase = biological target: T1, Tyrosinase (Agaricus bisporus, UniProt O42713); test: Inhibition of mushroom tyrosinase using […] as substrate measured after 30 mins
T1 sequence (O42713 whole entry): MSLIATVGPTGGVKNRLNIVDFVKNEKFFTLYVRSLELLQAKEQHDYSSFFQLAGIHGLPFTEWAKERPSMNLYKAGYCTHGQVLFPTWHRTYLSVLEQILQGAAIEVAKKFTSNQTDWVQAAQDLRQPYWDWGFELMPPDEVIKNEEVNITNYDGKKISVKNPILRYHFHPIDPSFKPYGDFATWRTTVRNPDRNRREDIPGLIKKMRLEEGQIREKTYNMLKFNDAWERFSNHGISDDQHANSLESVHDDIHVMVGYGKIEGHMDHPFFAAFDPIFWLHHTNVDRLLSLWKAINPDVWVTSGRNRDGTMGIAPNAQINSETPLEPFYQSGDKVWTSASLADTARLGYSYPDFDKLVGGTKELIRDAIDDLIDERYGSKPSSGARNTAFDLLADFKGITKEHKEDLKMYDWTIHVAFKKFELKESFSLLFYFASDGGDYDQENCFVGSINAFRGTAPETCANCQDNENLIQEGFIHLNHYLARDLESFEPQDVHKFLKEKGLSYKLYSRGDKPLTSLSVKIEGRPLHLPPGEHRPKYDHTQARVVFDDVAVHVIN
Summary of the method: (§1)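 Substrate L-tyrosine (0.507 g/L stock in HCl/0.2 M phosphate buffer pH 6.8). Inhibitor stock 1 g/L in DMSO, replaced by DMSO for the reference. Mushroom tyrosinase (200 U/mL stock in 0.2 M phosphate buffer pH 6.8) added last. Incubated 37 °C for 30 min, absorbance read at 475 nm. Percent inhibition from blank-corrected absorbances; triplicate; ferulic acid as positive control.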

[3] = biological target: T2, Tyrosinase (Agaricus bisporus) (UniProt O42713); test: Inhibition of mushroom tyrosinase at 1 g/L using […] as substrate measured after 30 mins; summary of the method: as §1
T2 sequence (whole entry): T1 sequence (O42713 whole entry)

Compound	IC50 [1] [µM]	IC50 [2] [µM]	IC50 (Tyrosinase) [µM]	inhibition [3]
CCOC(=O)[C@@H](NC(=O)/C=C/c1ccc(O)c(O)c1)C(C)C	19.6	348		
CCOC(=O)[C@H](Cc1ccccc1)NC(=O)/C=C/c1ccc(O)c(O)c1	33.2	292	> 29	
COc1cc(/C=C/C(=O)O)ccc1O [FERULATE]	35.7			Active
CCOC(=O)[C@H](CC(C)C)NC(=O)/C=C/c1ccc(OC(C)=O)c(OC)c1	> 500			Active
CCOC(=O)[C@@H](NC(=O)/C=C/c1ccc(OC(C)=O)c(OC)c1)C(C)C	> 500			Active
CCOC(=O)[C@H](C)NC(=O)/C=C/c1ccc(OC(C)=O)c(OC)c1	482			Active
CCOC(=O)[C@@H](NC(=O)/C=C/c1ccc(O)c(OC)c1)C(C)C	59.6			Active
CCOC(=O)[C@H](CC(C)C)NC(=O)/C=C/c1ccc(O)c(O)c1	28.6	373		
O=C1O[C@H]([C@@H](O)CO)C(O)=C1O [ASCORBIC ACID]	80.9	1620		
CCOC(=O)[C@H](C)NC(=O)/C=C/c1ccc(O)c(OC)c1	46.4			Active
COc1cc(/C=C/C(=O)O)ccc1OC(C)=O	> 500			Active
CCOC(=O)CNC(=O)/C=C/c1ccc(O)c(O)c1	18.6	340		
CCOC(=O)[C@H](CC(C)C)NC(=O)/C=C/c1ccc(O)c(OC)c1	56.1			Active
CCOC(=O)[C@H](C)NC(=O)/C=C/c1ccc(O)c(O)c1	29.7	214		
O=C(O)/C=C/c1ccc(O)c(O)c1 [CAFFEIC ACID]	27.6	287		
CCOC(=O)[C@@H](NC(=O)/C=C/c1ccc(O)c(O)c1)[C@@H](C)CC	43.5	411		
CCOC(=O)[C@H](Cc1ccccc1)NC(=O)/C=C/c1ccc(O)c(OC)c1			< 0.18	
